Drawing on ChEMBL document CHEMBL1275434, “In vitro evaluation of CBR-2092, a novel rifamycin-quinolone hybrid antibiotic: studies of the mode of action in Staphylococcus aureus” (Antimicrob Agents Chemother, 2008), this text covers MIC and CC50 for three molecules.

In brackets after ≈: the same amount, converted by molar mass.

The test system of experiment [1] is Staphylococcus aureus. Put plainly: Antimicrobial activity against Staphylococcus aureus CB808 harboring quinolone-resistant parC S80F mutant gene by broth microdilution method. Type of experiment: functional. The gist of the method:
(§1)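 CLSI broth microdilution MIC in cation-adjusted Mueller-Hinton (MHII) broth supplemented with 0.002% (vol/vol) polysorbate 80, included to limit compound loss to plastic surfaces.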
(Dilution methods test growth across graded concentrations, often in twofold steps.)

Experiment [2] relates to Staphylococcus aureus. The experiment in a line: Antimicrobial activity against Staphylococcus aureus CB814 harboring fluoroquinolone-resistant gyrA S84L and parC S80F mutant genes by broth microdilution method. Type of experiment: functional. An outline of the steps:
as §1

For experiment [3], the system named is Staphylococcus aureus. Put plainly: Antimicrobial activity against Staphylococcus aureus CB815 harboring rpoB H481Y, gyrA S84L and parC S80F mutant genes by broth microdilution method.
For experiment [4], the system named is Staphylococcus aureus. The experiment in a line: Antimicrobial activity against Staphylococcus aureus CB812 harboring rpo B H481Y and gyrA S84L mutant genes by broth microdilution method. It is filed as functional. The gist of the method: as §1
Experiment [5] has as its system Staphylococcus aureus. The experiment in a line: Antimicrobial activity against Staphylococcus aureus CB811 harboring quinolone-resistant gyrA S84L mutant gene by broth microdilution method. Type of experiment: functional. An outline of the steps:
as §1

Experiment [6] relates to Staphylococcus aureus. Put plainly: Antimicrobial activity against Staphylococcus aureus CB370 harboring rifampin-resistant rpoB H481Y mutant gene by broth microdilution method. Type of experiment: functional. An outline of the steps: as §1
In experiment [7] the test system is Staphylococcus aureus. The experiment in a line: Antimicrobial activity against Staphylococcus aureus CB190 by broth microdilution method. Type of experiment: functional.
Experiment [8] concerns Staphylococcus aureus. Put plainly: Antimicrobial activity against Staphylococcus aureus CB809 harboring rpoB H481Y and parC S80F mutant genes by broth microdilution method.
Experiment [9] relates to Staphylococcus aureus. The experiment in a line: Activity at Staphylococcus aureus wild-type DNA topoisomerase 4 subunit ParC. The gist of the method: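 Recombinant S. aureus topoisomerase IV (wild-type ParC with ParE; specific activity 25 to 30 U per μg). Stopped with SDS/proteinase K. Linear DNA quantified on gel; CC50 is the mean of two or more assays.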
Experiment [10] concerns Staphylococcus aureus. The experiment in a line: Activity at Staphylococcus aureus wild-type GyrA. The gist of the method:
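Recombinant S. aureus gyrase (wild-type GyrA with His-tagged GyrB; 250 U per μg). SDS/proteinase K stop. Gel quantitation of linear cleavage product gave CC50, the mean of two or more assays.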

The test system of experiment [11] is Staphylococcus aureus. The experiment in a line: Activity at Staphylococcus aureus DNA topoisomerase 4 subunit ParC S80F mutant.
For experiment [12], the system named is DNA gyrase subunit A (Staphylococcus aureus), P20831 [S84L]. The experiment in a line: Activity at Staphylococcus aureus wild-type GyrA S84L mutant.

As to `C[C@H]1COc2c(N3CCN(C)CC3)c(F)cc3c(=O)c(C(=O)O)cn1c23.C[C@H]1COc2c(N3CCN(C)CC3)c(F)cc3c(=O)c(C(=O)O)cn1c23.O` [LEVOFLOXACIN], the MIC was 1 µg/mL with Staphylococcus aureus [1]; 8 µg/mL with Staphylococcus aureus [2]; 8 µg/mL with Staphylococcus aureus [3]; 0.25 µg/mL in the experiment on Staphylococcus aureus [4]; 0.25 µg/mL in the experiment on Staphylococcus aureus [5]; 0.25 µg/mL in the experiment with Staphylococcus aureus [6]. Besides, the figures for the MIC with Staphylococcus aureus [7] and in the experiment with Staphylococcus aureus [8] were 0.25 µg/mL and 1 µg/mL, respectively.
As for `COc1c(N2CCNC(C)C2)c(F)cc2c(=O)c(C(=O)O)cn(C3CC3)c12` (configuration not stated) [GATIFLOXACIN], the CC50 with Staphylococcus aureus [9] worked out at 220 nM; in the experiment with Staphylococcus aureus [10] it was 700 nM; in the experiment on Staphylococcus aureus [11] it was 13000 nM; in experiment [12] it was 18000 nM. Further, the MIC against Staphylococcus aureus [1] was 0.25 µg/mL (≈ 0.666 µM); in the experiment on Staphylococcus aureus [2] it was 8 µg/mL (≈ 21.3 µM); in the experiment with Staphylococcus aureus [3], 8 µg/mL (≈ 21.3 µM); in the experiment on Staphylococcus aureus [4], 0.12 µg/mL (≈ 0.32 µM); in the experiment with Staphylococcus aureus [5], 0.12 µg/mL (≈ 0.32 µM); against Staphylococcus aureus [6] it was 0.06 µg/mL (≈ 0.16 µM). Besides, the results for the MIC against Staphylococcus aureus [7] and against Staphylococcus aureus [8] were 0.06 µg/mL (≈ 0.16 µM) and 0.25 µg/mL (≈ 0.666 µM), respectively.
As to `Cc1c(N2CC[C@@H](N)C2)c(F)cn2c(=O)c(C(=O)O)cc(C3CC3)c12`, the CC50 in the experiment on Staphylococcus aureus [9] was 60 nM; with Staphylococcus aureus [10], 90 nM; with Staphylococcus aureus [11] it was 1100 nM; in experiment [12], 900 nM. For the same molecule, the MIC turned out to be 0.03 µg/mL (≈ 0.0869 µM) against Staphylococcus aureus [1]; 0.5 µg/mL (≈ 1.45 µM) against Staphylococcus aureus [2]; 0.25 µg/mL (≈ 0.724 µM) against Staphylococcus aureus [3]; 0.03 µg/mL (≈ 0.0869 µM) against Staphylococcus aureus [4]; 0.03 µg/mL (≈ 0.0869 µM) in the experiment with Staphylococcus aureus [5]; 0.015 µg/mL (≈ 0.0434 µM) in the experiment with Staphylococcus aureus [6]. For the same molecule, the minimal inhibitory concentration (MIC) in the experiment with Staphylococcus aureus [7] was 0.015 µg/mL (≈ 0.0434 µM); in the experiment on Staphylococcus aureus [8] it was 0.03 µg/mL (≈ 0.0869 µM).

A word on the MIC: it is the least concentration at which growth counts as inhibited. A low value points to inhibition by little substance.
